Laboratory results as given in ChEMBL document CHEMBL4270623, “Identification of novel inhibitors of histone acetyltransferase hMOF through high throughput screening” (Eur J Med Chem, 2018).
Active and inactive are the calls of the source. The calls are words filed in the database; no cut-off is given here.

Key:
[1] = molecular target: T1, Histone acetyltransferase KAT8 (Homo sapiens, UniProt Q9H7Z6); test: Inhibition of human His-tagged MOF preincubated for 10 mins followed by biotin-labeled H4K16 substrate addition measured after 30 mins in presence of acetyl-CoA by alphascreen assay
T1 sequence (Q9H7Z6 whole entry): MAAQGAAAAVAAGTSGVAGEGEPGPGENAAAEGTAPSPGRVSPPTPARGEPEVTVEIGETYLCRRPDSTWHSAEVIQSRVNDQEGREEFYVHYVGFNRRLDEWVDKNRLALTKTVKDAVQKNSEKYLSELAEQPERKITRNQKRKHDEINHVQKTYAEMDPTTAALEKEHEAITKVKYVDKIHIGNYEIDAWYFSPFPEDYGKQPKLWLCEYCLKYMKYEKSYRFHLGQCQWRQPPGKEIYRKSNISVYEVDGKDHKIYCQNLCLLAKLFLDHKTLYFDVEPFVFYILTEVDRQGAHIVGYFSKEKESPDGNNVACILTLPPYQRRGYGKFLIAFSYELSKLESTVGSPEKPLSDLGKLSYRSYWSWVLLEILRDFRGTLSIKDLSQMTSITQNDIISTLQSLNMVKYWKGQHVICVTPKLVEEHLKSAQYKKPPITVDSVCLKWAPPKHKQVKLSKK

[2] = molecular target: Histone acetyltransferase KAT2A (Homo sapiens, UniProt Q92830); test: Inhibition of recombinant human GST-tagged Gcn5 using H3 as substrate in presence of [3H]-acetyl-CoA by phosphor image analysis
Histone acetyltransferase KAT2A, sequence (Q92830 whole entry): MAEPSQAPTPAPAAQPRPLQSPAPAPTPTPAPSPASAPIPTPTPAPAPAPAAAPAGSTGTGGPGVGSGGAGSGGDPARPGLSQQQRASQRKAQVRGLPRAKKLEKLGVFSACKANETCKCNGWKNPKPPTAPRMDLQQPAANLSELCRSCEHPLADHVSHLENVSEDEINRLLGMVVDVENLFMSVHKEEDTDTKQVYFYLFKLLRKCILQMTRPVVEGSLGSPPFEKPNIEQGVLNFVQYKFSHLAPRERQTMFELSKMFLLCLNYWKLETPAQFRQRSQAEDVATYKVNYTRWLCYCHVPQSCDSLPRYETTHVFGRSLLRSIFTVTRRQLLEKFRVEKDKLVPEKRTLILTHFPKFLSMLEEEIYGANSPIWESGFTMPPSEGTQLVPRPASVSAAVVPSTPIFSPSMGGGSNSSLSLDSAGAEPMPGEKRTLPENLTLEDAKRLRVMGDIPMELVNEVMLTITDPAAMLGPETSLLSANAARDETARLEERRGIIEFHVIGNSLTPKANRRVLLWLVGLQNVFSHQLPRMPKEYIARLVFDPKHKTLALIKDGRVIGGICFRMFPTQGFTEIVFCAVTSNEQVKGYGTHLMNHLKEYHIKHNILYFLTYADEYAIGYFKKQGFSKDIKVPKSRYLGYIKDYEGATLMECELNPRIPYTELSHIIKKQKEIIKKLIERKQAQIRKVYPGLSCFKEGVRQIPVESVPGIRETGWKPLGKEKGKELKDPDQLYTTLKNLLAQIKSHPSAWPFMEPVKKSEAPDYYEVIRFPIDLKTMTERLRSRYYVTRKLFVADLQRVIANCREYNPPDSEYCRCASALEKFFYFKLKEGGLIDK

[3] = molecular target: T2, Histone acetyltransferase KAT8 (Homo sapiens) (UniProt Q9H7Z6); test: Inhibition of human His-tagged MOF at 50 uM using histone H4 substrate by radioactive acetylation assay relative to control
T2 sequence (whole entry): T1 sequence (Q9H7Z6 whole entry)
Outline: (§1)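 His6-tagged hMOF catalytic domain (173-458) from E. coli, preincubated with compound for 15 min at room temperature in modified Tris buffer pH 7.5, then given biotinylated H4-derived peptide and [3H]acetyl-CoA. Reaction ran 240 min at room temperature, was captured on a streptavidin Flashplate, washed and scintillation-counted. Percent inhibition computed; IC50 from a nonlinear dose-response fit.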

[4] = molecular target: T1, Histone acetyltransferase KAT8; test: Inhibition of human His-tagged MOF using histone H4 substrate by radioactive acetylation assay; outline: as §1
[5] = molecular target: T2, Histone acetyltransferase KAT8 (Homo sapiens); test: Inhibition of human His-tagged MOF at 100 uM using histone H4 substrate by radioactive acetylation assay relative to control; outline: as §1
[6] = molecular target: T2, Histone acetyltransferase KAT8 (Homo sapiens); test: (§2) Binding affinity to human His-tagged MOF by SPR analysis
Outline: (§3)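 hMOF catalytic domain (173-458), N-terminal His6, expressed in E. coli BL21(DE3), amine-coupled to a CM5 chip in 10 mM sodium acetate pH 4.0; SPR at 25 °C in HBS (20 mM HEPES pH 7.4, 200 mM NaCl, 0.5% DMSO). Analyte 5–100 μM injected 120 s at 30 μL/min, then 300 s dissociation; Kd from a steady-state fit.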

[7] = molecular target: T1, Histone acetyltransferase KAT8; test: as §2; outline: as §3
[8] = molecular target: T2, Histone acetyltransferase KAT8 (Homo sapiens); test: Inhibition of MOF in human HCT116 cells assessed as decrease in UCP2 mRNA level after 3 days by quantitative real-time PCR analysis
[9] = species on record: Homo sapiens; test: Selectivity ratio of IC50 for DNMT1 (unknown origin) to IC50 for human His-tagged MOF by alphascreen assay
[10] = molecular target: T2, Histone acetyltransferase KAT8 (Homo sapiens); test: Inhibition of MOF in human HCT116 cells assessed as decrease in H4K16 acetylation level after 24 hrs by Western blot analysis; type: cell-based
Outline: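 HCT116 cells treated for 24 h. Lysates run on 4–16% SDS-PAGE, transferred to nitrocellulose, blocked in 5% milk/PBST, primary antibody overnight at 4 °C, HRP donkey anti-rabbit secondary at 1:10000 for 1 h; H4K16 acetylation level read.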

[11] = molecular target: Protein arginine N-methyltransferase 1 (Homo sapiens, UniProt Q99873); test: Inhibition of PRMT1 (unknown origin)
Protein arginine N-methyltransferase 1, sequence (Q99873 whole entry): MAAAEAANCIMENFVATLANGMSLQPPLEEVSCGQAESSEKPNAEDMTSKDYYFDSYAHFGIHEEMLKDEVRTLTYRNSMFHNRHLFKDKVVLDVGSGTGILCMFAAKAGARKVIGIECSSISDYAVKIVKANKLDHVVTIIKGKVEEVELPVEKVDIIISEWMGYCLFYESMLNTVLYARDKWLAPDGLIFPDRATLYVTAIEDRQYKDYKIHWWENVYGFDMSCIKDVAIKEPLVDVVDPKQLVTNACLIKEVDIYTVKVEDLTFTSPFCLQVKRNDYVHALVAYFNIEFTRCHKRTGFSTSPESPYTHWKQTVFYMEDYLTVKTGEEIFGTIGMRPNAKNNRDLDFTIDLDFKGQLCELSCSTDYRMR

[12] = molecular target: DNA (cytosine-5)-methyltransferase 1 (Homo sapiens, UniProt P26358); test: Inhibition of DNMT1 (unknown origin)
DNA (cytosine-5)-methyltransferase 1, sequence (P26358 whole entry): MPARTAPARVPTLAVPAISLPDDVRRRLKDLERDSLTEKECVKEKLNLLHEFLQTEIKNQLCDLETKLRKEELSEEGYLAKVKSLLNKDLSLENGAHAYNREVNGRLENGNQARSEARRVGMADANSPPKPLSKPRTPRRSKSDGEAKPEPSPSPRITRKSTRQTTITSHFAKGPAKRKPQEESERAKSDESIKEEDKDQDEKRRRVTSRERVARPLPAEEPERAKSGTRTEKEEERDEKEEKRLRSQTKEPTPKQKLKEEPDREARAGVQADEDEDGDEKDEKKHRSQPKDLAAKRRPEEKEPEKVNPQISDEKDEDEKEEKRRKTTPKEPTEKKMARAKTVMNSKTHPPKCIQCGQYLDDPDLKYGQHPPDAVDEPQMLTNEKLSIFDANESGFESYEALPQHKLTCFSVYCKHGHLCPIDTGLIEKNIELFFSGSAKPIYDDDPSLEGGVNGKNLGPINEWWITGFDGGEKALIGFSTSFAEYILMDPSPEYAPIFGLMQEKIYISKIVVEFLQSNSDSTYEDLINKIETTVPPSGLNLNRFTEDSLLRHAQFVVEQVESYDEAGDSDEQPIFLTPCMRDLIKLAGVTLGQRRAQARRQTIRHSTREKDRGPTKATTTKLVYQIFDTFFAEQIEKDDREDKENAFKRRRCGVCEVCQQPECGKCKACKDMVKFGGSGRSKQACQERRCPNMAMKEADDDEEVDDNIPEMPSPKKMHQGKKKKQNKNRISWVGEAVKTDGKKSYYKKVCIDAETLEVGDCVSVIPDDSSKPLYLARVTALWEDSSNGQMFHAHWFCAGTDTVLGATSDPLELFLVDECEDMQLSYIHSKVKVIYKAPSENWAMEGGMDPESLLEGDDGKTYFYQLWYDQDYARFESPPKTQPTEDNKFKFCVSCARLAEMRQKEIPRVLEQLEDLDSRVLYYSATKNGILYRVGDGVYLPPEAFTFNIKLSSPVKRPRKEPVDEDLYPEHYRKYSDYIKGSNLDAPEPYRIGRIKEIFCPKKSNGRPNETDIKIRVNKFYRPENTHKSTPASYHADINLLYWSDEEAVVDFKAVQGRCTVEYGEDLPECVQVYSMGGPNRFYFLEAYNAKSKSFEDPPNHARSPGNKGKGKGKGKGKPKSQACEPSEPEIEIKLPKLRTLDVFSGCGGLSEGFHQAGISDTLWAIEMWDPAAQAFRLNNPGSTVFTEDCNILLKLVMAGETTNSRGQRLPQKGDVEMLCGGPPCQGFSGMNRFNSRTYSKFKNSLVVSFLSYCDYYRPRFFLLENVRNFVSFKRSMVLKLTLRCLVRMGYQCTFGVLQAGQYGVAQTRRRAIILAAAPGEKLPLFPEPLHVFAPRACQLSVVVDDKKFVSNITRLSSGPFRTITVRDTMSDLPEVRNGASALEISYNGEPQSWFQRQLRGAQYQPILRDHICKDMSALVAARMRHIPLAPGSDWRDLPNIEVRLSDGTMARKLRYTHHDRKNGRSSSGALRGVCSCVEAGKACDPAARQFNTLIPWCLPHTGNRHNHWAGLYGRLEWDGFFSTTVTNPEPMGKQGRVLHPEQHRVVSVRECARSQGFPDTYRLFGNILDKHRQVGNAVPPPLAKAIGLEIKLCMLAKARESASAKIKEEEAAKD

[13] = test system: HCT-116; test: Upregulation of IFI16 mRNA level in human HCT116 cells at 50 to 100 uM after 3 days by quantitative real-time PCR analysis
[14] = test system: HCT-116; test: Inhibition of colony formation in human HCT116 cells after 14 days by crystal violet staining based assay; type: functional, cell-based
[15] = molecular target: Histone deacetylase 1 (Homo sapiens, UniProt Q13547); test: Inhibition of HDAC1 (unknown origin)
Histone deacetylase 1, sequence (Q13547 whole entry): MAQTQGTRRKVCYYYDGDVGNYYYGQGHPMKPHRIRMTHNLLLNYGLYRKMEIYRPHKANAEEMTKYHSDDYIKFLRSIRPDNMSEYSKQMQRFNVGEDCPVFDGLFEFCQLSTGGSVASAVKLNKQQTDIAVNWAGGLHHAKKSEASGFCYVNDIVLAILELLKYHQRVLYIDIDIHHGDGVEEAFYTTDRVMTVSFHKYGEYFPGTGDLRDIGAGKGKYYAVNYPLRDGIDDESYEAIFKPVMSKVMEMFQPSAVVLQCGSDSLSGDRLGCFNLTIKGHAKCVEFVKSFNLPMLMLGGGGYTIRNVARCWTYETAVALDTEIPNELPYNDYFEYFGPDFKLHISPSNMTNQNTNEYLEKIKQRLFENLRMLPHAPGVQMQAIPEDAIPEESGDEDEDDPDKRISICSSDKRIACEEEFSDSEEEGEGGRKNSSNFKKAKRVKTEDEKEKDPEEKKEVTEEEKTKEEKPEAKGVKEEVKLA

[16] = species on record: Homo sapiens; test: Selectivity ratio of IC50 for PRMT1 (unknown origin) to IC50 for human His-tagged MOF by alphascreen assay
[17] = molecular target: T2, Histone acetyltransferase KAT8 (Homo sapiens); test: Inhibition of human His-tagged MOF using constant concentration acetyl-CoA and varying levels of histone H4 substrate by radioactive acetylation assay
[18] = species on record: Homo sapiens; test: Selectivity ratio of IC50 for HDAC1 (unknown origin) to IC50 for human His-tagged MOF by alphascreen assay
[19] = molecular target: T2, Histone acetyltransferase KAT8 (Homo sapiens); test: Inhibition of MOF in human HCT116 cells assessed as decrease in SKP2 mRNA level after 3 days by quantitative real-time PCR analysis
[20] = molecular target: T2, Histone acetyltransferase KAT8 (Homo sapiens); test: Inhibition of human His-tagged MOF using constant concentration histone H4 substrate and varying levels of acetyl-CoA by radioactive acetylation assay
[21] = test system: HCT-116; test: Inhibition of colony formation in human HCT116 cells at 100 uM after 14 days by crystal violet staining based assay; type: functional, cell-based

Structure (SMILES) | IC50 [1] [µM] | inhibition [3] [%] | inhibition [5] [%] | also measured
O=C(Cc1cccc2ccccc12)Nc1ccc2nc(SCC(=O)N3CCCC3)sc2c1 | 14 |  |  | 
C=C1C(=O)O[C@H](CCC)[C@H]1C(=O)O |  |  |  | IC50 [2]: 100 µM
CCN(CC)S(=O)(=O)c1ccc(/C=C/c2nc3cc(F)ccc3s2)cc1 |  | 53 | 84 | IC50 [4]: 40 µM; Activity [6]: Dose-dependent effect; Kd [7]: 19 µM
N#Cc1c(-c2ccccc2)cc(-c2cccs2)nc1SCC(=O)NCC(=O)O | 74 |  |  | 
Oc1cc(O)c2sc3nc(-c4cccs4)cc(-c4cccs4)c3c2n1 | 23 |  |  | 
CCN(CC)S(=O)(=O)c1ccc(/C=C/c2nc3ccc(Br)cc3s2)cc1 |  | 5 | 21 | 
CCN(CC)S(=O)(=O)c1ccc(/C=C/c2nc3ccccc3s2)cc1 |  | 93 | 100 | inhibition [8]: Dose-dependent effect; Ratio IC50 [9]: > 11; IC50 [4]: 6 µM; inhibition [10]: Dose-dependent effect; IC50 [11]: > 100 µM; IC50 [12]: > 100 µM; Activity [13]: Active; inhibition [14]: Dose-dependent effect; IC50 [15]: > 100 µM; Ratio IC50 [16]: > 11; inhibition [17]: inactive; Ratio IC50 [18]: > 11; inhibition [19]: Dose-dependent effect; inhibition [20]: Active
COc1ccc(CNS(=O)(=O)c2ccc(/C=C/c3nc4ccccc4s3)cc2)cc1 |  | 0 | 28 | 
CC1CCc2c(sc3nnn(CC(=O)Nc4cccc5ccccc45)c(=O)c23)C1 (configuration not stated) | 25 |  |  | 
CCN(CC)S(=O)(=O)c1ccc(/C=C/c2nc3cc(C)ccc3s2)cc1 |  | 0 | 14 | 
CCCCCCCc1ccc(CCc2cccc(O)c2C(=O)O)cc1 | 27 | 100 | 100 | IC50 [4]: 15 µM; inhibition [21]: Active
CCN(CC)S(=O)(=O)c1ccc(/C=C/c2nc3ccccc3s2)cc1Cl |  | 7 | 12 | 
CCN(CC)S(=O)(=O)c1ccc(/C=C/c2nc3cc(Br)ccc3s2)cc1 |  | 57 | 82 | IC50 [4]: 30 µM
CCN(CC)S(=O)(=O)c1ccc(/C=C/c2nc3cc(OC)ccc3s2)cc1 |  | 14 | 13 | 
CCN(CC)S(=O)(=O)c1ccc(/C=C/c2nc3ccccc3s2)cc1F |  | 16 | 18 | 
O=C(CCCCCCC(=O)Nc1ccccc1)NO |  |  |  | inhibition [10]: Dose-dependent effect
Cc1ccc(CNS(=O)(=O)c2ccc(/C=C/c3nc4ccccc4s3)cc2)cc1 |  | 17 | 33 | 
CCN(CC)S(=O)(=O)c1ccc(/C=C/c2nc3ccc(F)cc3s2)cc1 | 6.6 to 40 |  |  | 
CCN(CC)S(=O)(=O)c1ccc(/C=C/c2nc3cc(C)c(C)cc3s2)cc1 |  | 95 | 96 | IC50 [4]: 7.7 µM
CCc1nnc(NC(=O)CCSCCC(=O)Nc2nnc(CC)s2)s1 | 18 |  |  | 
O=S(=O)(NCc1ccccc1)c1ccc(/C=C/c2nc3ccccc3s2)cc1 |  | 1 | 11 | 
O=S(=O)(Nc1ccccc1)c1ccc(/C=C/c2nc3ccccc3s2)cc1 |  | 13 | 25 | 
CCN(CC)S(=O)(=O)c1ccc(/C=C/c2nc3ccccc3s2)cc1C |  | 28 | 30 | 
CCN(CC)S(=O)(=O)c1ccc(/C=C/c2nc3cc(Cl)ccc3s2)cc1 |  | 64 | 89 | IC50 [4]: 30 µM
Cc1ccc(C2C(C(=O)c3cc4ccccc4o3)=C(O)C(=O)N2Cc2ccco2)cc1 (configuration not stated) | 29 |  |  | 
CN(C)S(=O)(=O)c1ccc(/C=C/c2nc3ccccc3s2)cc1 |  | 9 | 14 | 
Cc1ccc(-c2cc(C(=O)O)c3cc4c(C(=O)O)cc(-c5ccc(C)o5)nc4cc3n2)o1 | 17 |  |  | 
